Data set [1] is described as follows: melting temperature; fluorescence melt of hairpins on a sequencing array, two-state fit, raised by 9.35 °C to match UV melts. Conditions: sodium 0.088 M. The essentials: (§1)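 Cy3 fluorescence of library hairpins on a sequenced MiSeq flow cell, with annealed Cy3 and quencher oligos, was imaged in 50 mM Na-HEPES pH 8.0, 25 mM NaCl in 2.5 °C steps up to 60 °C. Signals were normalised to pre-quench Cy3 and to control variants. Melting temperature and folding enthalpy came from bootstrapped two-state fits, inverse-variance combined over four replicates. Fitted temperatures were raised by 9.35 °C to match UV melts.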

Data set [2] in a line: folding enthalpy; higher = less favourable; fluorescence melt of hairpins on a sequencing array, two-state fit. Conditions: sodium 0.088 M. The essentials: as §1

GCGACCGAAAGGTAGCGC ((((((....)))..))): the Tm in data set [1] stood at 68.5 °C. Also, the folding enthalpy in data set [2] is -31.7 kcal/mol.
Turning to GATCCTTTGAGGATC ((((((...)))))), in data set [1], the Tm turned out to be 54.2 °C. In data set [2], the folding enthalpy was -33.6 kcal/mol.
On to GACACCGAAAGGTAGTC ((((((....))).))), for which, in data set [1], the Tm amounted to 50.1 °C. The folding enthalpy in data set [2] was -22.5 kcal/mol.
On to GCACAGCGAAAGCAGAGC ((.(.((....)).).)), for which the Tm in data set [1] is 47.3 °C. Besides, the folding enthalpy in data set [2] is -13.7 kcal/mol.
Turning to GCGTGCGGAAACACACGC (((((.(....).))))), the Tm in data set [1] came to 58.5 °C. Besides, the folding enthalpy in data set [2] is -40.2 kcal/mol.
For CGTTCGGAAACGAGGACG ((((((....)))..))), in that order: 34.7 °C and -14.1 kcal/mol.
Take GCCTTGCGAAAGCGACGC ((.(.((....)).).)): the Tm in data set [1] is 48.2 °C. In addition, in data set [2], the folding enthalpy is -10.5 kcal/mol.
As for GCCATAGGAAACTGTGGC ((((.((....)).)))), the Tm in data set [1] worked out at 52.2 °C. The folding enthalpy in data set [2] was -39.1 kcal/mol.
For GGTCCCCGAAAGGGCACC (((.(((....))).))), in that order: 49 °C and -19.3 kcal/mol.
Consider GTCCTTCCGAAAGGAGAC (((..(((....)))))), for which, in data set [1], the Tm came out at 28.1 °C. The folding enthalpy in data set [2] is -11.4 kcal/mol.
Consider GTGACCGAAAGGTACAC ((((((....))).))), for which the Tm in data set [1] is 49.9 °C. The folding enthalpy in data set [2] was -19.4 kcal/mol.
With GGGAGCGGAAACGCTTCC ((.((((....)))).)), in data set [1], the Tm was determined as 61.4 °C. Also, in data set [2], the folding enthalpy was -33.7 kcal/mol.
The like results for GGGCCGGGAAACCGGTCC ((.((((....)))).)) were, in that order, 68.8 °C and -38.3 kcal/mol.
As to GATCCTACGCAGGATC ((((((....)))))), the Tm in data set [1] was determined as 51.1 °C. Also, the folding enthalpy in data set [2] is -35 kcal/mol.
With GGACGCACGAAAGTGTCC (((..(((....)))))), in data set [1], the Tm worked out at 47 °C. Also, the folding enthalpy in data set [2] is -21.4 kcal/mol.
For GCGGCCATCCGC ((((....)))), in that order: 60 °C and -18.5 kcal/mol.
As to GCTCGGCGAAAGCTGTGC ((.(.((....)).).)), the Tm in data set [1] was 60.2 °C. In addition, in data set [2], the folding enthalpy is -15.4 kcal/mol.
Turning to GTTTAGGGAAACCTGAAC (((.(((....))).))), in data set [1], the Tm came out at 38.5 °C. For the same sequence, the folding enthalpy in data set [2] is -34.8 kcal/mol.
With GTGCCGGGAAACCGACAC (((.(((....))).))), in data set [1], the Tm was found to be 52.9 °C. Besides, the folding enthalpy in data set [2] is -33.5 kcal/mol.
For the sequence GGCCGTCGAAAGACAGCC (((.(((....))).))), in data set [1], the Tm was 58.4 °C. Besides, the folding enthalpy in data set [2] is -35.1 kcal/mol.
Regarding GATCTATCCTAGATC ((((((...)))))), the Tm in data set [1] was 41.1 °C. Moreover, in data set [2], the folding enthalpy was -30.6 kcal/mol.
For GAGGCCGAAAGGCCACTC ((((((....)))..))), the Tm in data set [1] was 60.4 °C. Moreover, in data set [2], the folding enthalpy is -10.2 kcal/mol.
For GGCCCTGGAAACGGGGTC (.(((.(....).))).), in that order: 49 °C and -30.9 kcal/mol.
Regarding GGAAAGGAAACTTTCC ((((((....)))))), the Tm in data set [1] amounted to 50 °C. Moreover, the folding enthalpy in data set [2] is -29.9 kcal/mol.
For GATTTAGCGAAAGCTATC (((..(((....)))))), in that order: 29.1 °C and -10.5 kcal/mol.
For CAACTGAAAAGTTG (((((....))))), in that order: 46.2 °C and -22.1 kcal/mol.
For the sequence GTGGGAGGAAACTCTCGC (.(.(((....))).).), the Tm in data set [1] worked out at 37.2 °C. Moreover, the folding enthalpy in data set [2] was -30.2 kcal/mol.
As for GATCTCGGAAACGAGACC (.(((((....))))).), the Tm in data set [1] was found to be 40.7 °C. In data set [2], the folding enthalpy is -16.5 kcal/mol.
Turning to GATCCCCGAAAGGGCATC (((.(((....))).))), the Tm in data set [1] amounted to 34.3 °C. In data set [2], the folding enthalpy is -14.3 kcal/mol.
On to GGCTCGGCGAAAGCCGCC (((..(((....)))))), for which, in data set [1], the Tm amounted to 43 °C. The folding enthalpy in data set [2] was -8.18 kcal/mol.
As to GTGCCAGGAAACCAGCAC ((((..(....)..)))), in data set [1], the Tm was 41.5 °C. Further, the folding enthalpy in data set [2] was -28.8 kcal/mol.
With GTTGCTGGAAACAGCGAC ((.((((....)))).)), in data set [1], the Tm worked out at 54.3 °C. The folding enthalpy in data set [2] is -39.6 kcal/mol.
For GATGGAGGAAACTCTGTC ((..(((....)))..)), in that order: 29.1 °C and -21 kcal/mol.
On to GTGGTGGAAACACCAC ((((((....)))))), for which, in data set [1], the Tm stood at 66.6 °C. The folding enthalpy in data set [2] is -34.7 kcal/mol.
With GAAGGGCGAAAGCCATTC (((.(((....))).))), the Tm in data set [1] amounted to 57.1 °C. The folding enthalpy in data set [2] was -22.2 kcal/mol.
Turning to GAGAAGCCGAAAGGCCTC (((..(((....)))))), the Tm in data set [1] was 37.4 °C. Further, the folding enthalpy in data set [2] is -12.7 kcal/mol.
Consider GTAGGTCGAAAGACATAC (((.(((....))).))), for which, in data set [1], the Tm is 51.9 °C. The folding enthalpy in data set [2] is -29.7 kcal/mol.
GAAATGGGAAACCATTCC (.(((((....))))).): the Tm in data set [1] turned out to be 31 °C. Also, the folding enthalpy in data set [2] is -14.8 kcal/mol.
As for GGAGGGACGAAAGTCTCC (((..(((....)))))), the Tm in data set [1] is 39.2 °C. Also, in data set [2], the folding enthalpy was -13.4 kcal/mol.
For GAGACCGAAAGGTCACTC ((((((....)))..))), in that order: 55.1 °C and -13.8 kcal/mol.
Regarding GATCCTGGTTAGGATC ((((((....)))))), the Tm in data set [1] amounted to 51.9 °C. Besides, the folding enthalpy in data set [2] is -38 kcal/mol.
On to GCCCGCGAAAGCGGTGGC ((((((....)))..))), for which, in data set [1], the Tm worked out at 57.7 °C. The folding enthalpy in data set [2] was -12.2 kcal/mol.
As for GTTATAGGAAACTATAAC (((((((....))))))), in data set [1], the Tm amounted to 45.4 °C. Also, the folding enthalpy in data set [2] was -35.5 kcal/mol.
As for GCACGGGGAAACCCACGC ((..(((....)))..)), the Tm in data set [1] was 41.5 °C. Moreover, the folding enthalpy in data set [2] was -23.9 kcal/mol.
As to GTCAAATCGAAAGATGAC (((..(((....)))))), in data set [1], the Tm stood at 35.6 °C. In data set [2], the folding enthalpy is -16.1 kcal/mol.
As to CGGTCCGGAAACGGTCCG (((.(((....))).))), in data set [1], the Tm came to 55.6 °C. In data set [2], the folding enthalpy was -40.5 kcal/mol.
Consider GGGCAGCGAAAGCTCCCC (((.(((....))).))), for which, in data set [1], the Tm was 56.3 °C. Further, in data set [2], the folding enthalpy was -18.3 kcal/mol.
The like results for GCAGTGAAAACTGC (((((....))))) were, in that order, 61.2 °C and -28.1 kcal/mol.
Take GCGATATTTCGC ((((....)))): the Tm in data set [1] was 50.1 °C. The folding enthalpy in data set [2] was -23.2 kcal/mol.
TCTCTGAAAAGAGA (((((....))))): in data set [1], the Tm is 37.2 °C. The folding enthalpy in data set [2] was -12.1 kcal/mol.
The like results for GACTACGAAAGTATCGTC ((((((....)))..))) were, in that order, 31.1 °C and -20.4 kcal/mol.
For the sequence GCAAGTCGAAAGACATGC (((.(((....))).))), the Tm in data set [1] is 52.7 °C. Moreover, the folding enthalpy in data set [2] was -29.1 kcal/mol.
Regarding GTCAACGAAAGTTCTGAC ((((((....)))..))), the Tm in data set [1] was found to be 25.9 °C. Besides, the folding enthalpy in data set [2] is -13.3 kcal/mol.
Take GTAGAGACGAAAGTCTAC (((..(((....)))))): the Tm in data set [1] was found to be 36 °C. In addition, in data set [2], the folding enthalpy is -11.7 kcal/mol.
In the case of GCGAACGGAAACATTCGC (((((.(....).))))), in data set [1], the Tm was found to be 48.2 °C. Besides, the folding enthalpy in data set [2] was -32.7 kcal/mol.

For the origin of these results see the array DNA melting data of Ke et al. (doi:10.1101/2024.01.08.574731).
